Laboratory results from ChEMBL document CHEMBL1926621, “New potent 5-HT(2A) receptor ligands containing an N'-cyanopicolinamidine nucleus: Synthesis and in vitro pharmacological evaluation” (Eur J Med Chem, 2012).

Assays:
[1] = biological target: T1, 5-hydroxytryptamine receptor 2C (Rattus norvegicus, UniProt P08909); experiment: Displacement of [3H]mesulergine from Sprague-Dawley rat brain cortex serotonin 5-HT2C receptor after 15 mins by liquid scintillation counting in presence of 5-HT2A blocker, spiperone
T1 sequence (P08909 whole entry): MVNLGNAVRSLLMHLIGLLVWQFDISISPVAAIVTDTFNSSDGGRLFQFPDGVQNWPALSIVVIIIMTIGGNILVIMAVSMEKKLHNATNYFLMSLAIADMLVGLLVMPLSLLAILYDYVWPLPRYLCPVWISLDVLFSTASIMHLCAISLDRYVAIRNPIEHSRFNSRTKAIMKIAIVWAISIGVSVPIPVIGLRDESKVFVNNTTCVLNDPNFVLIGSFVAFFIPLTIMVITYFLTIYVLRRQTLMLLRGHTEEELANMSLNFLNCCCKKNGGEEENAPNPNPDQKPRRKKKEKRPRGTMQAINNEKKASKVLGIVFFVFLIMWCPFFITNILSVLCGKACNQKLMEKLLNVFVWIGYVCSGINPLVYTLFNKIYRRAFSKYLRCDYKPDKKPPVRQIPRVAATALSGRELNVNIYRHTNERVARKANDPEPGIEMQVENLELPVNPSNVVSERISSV
Procedure, shortened: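 Male Sprague-Dawley rat frontal cortex membranes (Tris-HCl/EDTA/MgCl2 pH 7.4, ascorbate, pargyline). 100 nM spiperone in all tubes to block 5-HT2A sites. Mianserin defined nonspecific binding. 15 min at 37 °C, PEI-soaked glass fibre filtration. Six compound concentrations in triplicate. Ki by Cheng-Prusoff.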

[2] = biological target: 5-hydroxytryptamine receptor 2A (Rattus norvegicus, UniProt P14842); experiment: Displacement of [3H]ketanserin from Sprague-Dawley rat brain cortex serotonin 5-HT2A receptor after 15 mins by liquid scintillation counting
5-hydroxytryptamine receptor 2A, sequence (P14842 whole entry): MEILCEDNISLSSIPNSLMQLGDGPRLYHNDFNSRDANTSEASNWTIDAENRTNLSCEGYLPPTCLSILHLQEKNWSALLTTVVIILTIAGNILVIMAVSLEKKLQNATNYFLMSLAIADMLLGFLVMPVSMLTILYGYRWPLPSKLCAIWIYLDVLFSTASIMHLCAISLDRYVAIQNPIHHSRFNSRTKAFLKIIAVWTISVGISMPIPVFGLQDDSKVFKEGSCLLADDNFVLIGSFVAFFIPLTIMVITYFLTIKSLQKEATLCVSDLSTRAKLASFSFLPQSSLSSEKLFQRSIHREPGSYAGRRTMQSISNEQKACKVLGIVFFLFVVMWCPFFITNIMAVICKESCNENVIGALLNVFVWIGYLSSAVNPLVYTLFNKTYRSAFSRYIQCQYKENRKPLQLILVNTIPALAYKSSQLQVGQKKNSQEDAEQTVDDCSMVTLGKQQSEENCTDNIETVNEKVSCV
Procedure, shortened: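 Male Sprague-Dawley rat frontal cortex membranes in 50 mM Tris-HCl, 0.5 mM EDTA, 10 mM MgCl2 pH 7.4, with 0.1% ascorbate and pargyline. 0.4 nM [3H]ketanserin, 5 mg wet tissue, 15 min at 37 °C. Filtered on PEI-soaked glass fibre. Six compound concentrations in triplicate. IC50 converted to Ki by Cheng-Prusoff.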

[3] = biological target: T2, 5-hydroxytryptamine receptor 1A (Rattus norvegicus, UniProt P19327); experiment: Displacement of [3H]-8-OH-DPAT from Sprague-Dawley rat brain cortex serotonin 5-HT1A receptor after 30 mins by liquid scintillation counting
T2 sequence (P19327 whole entry): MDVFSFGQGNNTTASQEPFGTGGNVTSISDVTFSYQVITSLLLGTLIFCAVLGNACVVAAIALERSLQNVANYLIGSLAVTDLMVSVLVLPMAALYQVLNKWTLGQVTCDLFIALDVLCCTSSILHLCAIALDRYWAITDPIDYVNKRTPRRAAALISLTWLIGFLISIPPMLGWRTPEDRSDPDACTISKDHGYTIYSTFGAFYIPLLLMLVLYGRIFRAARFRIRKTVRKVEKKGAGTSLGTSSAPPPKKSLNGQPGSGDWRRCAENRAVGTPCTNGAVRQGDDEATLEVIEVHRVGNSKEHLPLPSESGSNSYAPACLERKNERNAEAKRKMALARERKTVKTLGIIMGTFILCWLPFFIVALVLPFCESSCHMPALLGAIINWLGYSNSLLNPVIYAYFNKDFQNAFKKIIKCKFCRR
Procedure, shortened: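 Male Sprague-Dawley rat (180-220 g) cerebral cortex homogenized in 50 mM Tris-HCl pH 7.7, spun 50,000 g. [3H]-8-OH-DPAT 0.1 nM final, 30 min at 37 °C, GF/B filtration. Test compounds in ethanol or 5% DMSO, six concentrations in triplicate. IC50 by curve fitting, Ki by Cheng-Prusoff using Scatchard-derived KD.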

D(2) dopamine receptor = D(2) dopamine receptor (Rattus norvegicus, UniProt P61169); experiment: Displacement of [3H]spiperone from rat corpora striatum dopamine D2 receptor after 15 mins by liquid scintillation counting
D(2) dopamine receptor, sequence (P61169 whole entry): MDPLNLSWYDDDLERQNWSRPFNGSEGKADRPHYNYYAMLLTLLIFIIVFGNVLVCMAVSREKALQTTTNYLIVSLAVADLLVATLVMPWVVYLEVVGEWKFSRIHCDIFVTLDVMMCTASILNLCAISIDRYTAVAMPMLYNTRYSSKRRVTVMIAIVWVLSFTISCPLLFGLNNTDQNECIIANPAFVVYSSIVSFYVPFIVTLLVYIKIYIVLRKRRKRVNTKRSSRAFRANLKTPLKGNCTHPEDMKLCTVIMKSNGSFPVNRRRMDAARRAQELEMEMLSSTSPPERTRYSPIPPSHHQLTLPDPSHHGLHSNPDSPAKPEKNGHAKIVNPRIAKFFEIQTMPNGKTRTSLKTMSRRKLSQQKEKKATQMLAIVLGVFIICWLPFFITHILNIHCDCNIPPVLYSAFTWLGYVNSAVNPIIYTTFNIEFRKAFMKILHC
Procedure, shortened: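 Corpora striata membranes in Tris-HCl buffer containing NaCl, KCl, CaCl2, MgCl2, ascorbic acid and pargyline. [3H]spiperone 0.4 nM final, 3 mg fresh tissue, incubated 15 min at 37 °C. GF/B filtration, scintillation counting. Six concentrations in triplicate. IC50 converted to Ki via Cheng-Prusoff.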

D(1A) dopamine receptor = D(1A) dopamine receptor (Rattus norvegicus, UniProt P18901); experiment: Displacement of [3H]SCH-23390 from rat corpora striatum dopamine D1 receptor after 15 mins by liquid scintillation counting
D(1A) dopamine receptor, sequence (P18901 whole entry): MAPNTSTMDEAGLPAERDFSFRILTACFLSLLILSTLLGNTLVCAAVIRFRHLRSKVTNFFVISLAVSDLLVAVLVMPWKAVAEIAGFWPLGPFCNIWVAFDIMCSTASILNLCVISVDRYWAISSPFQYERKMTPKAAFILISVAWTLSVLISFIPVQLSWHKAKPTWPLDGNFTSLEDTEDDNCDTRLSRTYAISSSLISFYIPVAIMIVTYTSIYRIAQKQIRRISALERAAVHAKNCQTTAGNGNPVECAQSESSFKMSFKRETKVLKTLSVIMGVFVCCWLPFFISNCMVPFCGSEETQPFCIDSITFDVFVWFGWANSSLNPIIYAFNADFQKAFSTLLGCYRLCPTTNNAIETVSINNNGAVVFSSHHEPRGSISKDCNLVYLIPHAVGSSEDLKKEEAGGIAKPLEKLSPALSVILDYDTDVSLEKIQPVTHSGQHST
Procedure, shortened: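 Rat corpora striata homogenized in 50 mM Tris-HCl pH 7.7, spun twice at 50,000 g. Resuspended in Tris-HCl with NaCl, KCl, CaCl2, MgCl2, ascorbic acid and pargyline. 0.4 nM [3H]SCH-23390 final, 3 mg fresh tissue, 15 min at 37 °C. Nonspecific binding with piflutixol. Ki by Cheng-Prusoff from triplicate six-point curves.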

[4] = biological target: T3, Adrenergic receptor alpha-1 (Rattus norvegicus, UniProt P15823+P23944+P43140); experiment: Displacement of [3H]prazosin from rat brain cortex adrenergic alpha1 receptor after 30 mins by liquid scintillation counting
T3 sequence (P15823 whole entry): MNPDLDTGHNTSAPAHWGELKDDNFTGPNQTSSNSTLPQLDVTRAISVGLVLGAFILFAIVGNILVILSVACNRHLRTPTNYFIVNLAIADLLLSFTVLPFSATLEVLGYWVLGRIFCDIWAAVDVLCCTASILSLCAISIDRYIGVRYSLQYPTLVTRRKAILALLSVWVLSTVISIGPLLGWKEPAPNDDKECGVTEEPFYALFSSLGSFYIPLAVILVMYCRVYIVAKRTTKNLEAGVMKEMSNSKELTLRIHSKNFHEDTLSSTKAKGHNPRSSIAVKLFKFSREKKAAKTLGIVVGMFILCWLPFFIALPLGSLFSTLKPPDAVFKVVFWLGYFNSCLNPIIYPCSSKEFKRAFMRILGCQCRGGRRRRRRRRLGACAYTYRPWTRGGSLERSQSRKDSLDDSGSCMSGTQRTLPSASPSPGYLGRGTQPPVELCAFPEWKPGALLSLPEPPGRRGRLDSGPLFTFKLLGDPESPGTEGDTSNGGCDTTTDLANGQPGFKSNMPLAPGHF
T3 sequence (P23944 whole entry): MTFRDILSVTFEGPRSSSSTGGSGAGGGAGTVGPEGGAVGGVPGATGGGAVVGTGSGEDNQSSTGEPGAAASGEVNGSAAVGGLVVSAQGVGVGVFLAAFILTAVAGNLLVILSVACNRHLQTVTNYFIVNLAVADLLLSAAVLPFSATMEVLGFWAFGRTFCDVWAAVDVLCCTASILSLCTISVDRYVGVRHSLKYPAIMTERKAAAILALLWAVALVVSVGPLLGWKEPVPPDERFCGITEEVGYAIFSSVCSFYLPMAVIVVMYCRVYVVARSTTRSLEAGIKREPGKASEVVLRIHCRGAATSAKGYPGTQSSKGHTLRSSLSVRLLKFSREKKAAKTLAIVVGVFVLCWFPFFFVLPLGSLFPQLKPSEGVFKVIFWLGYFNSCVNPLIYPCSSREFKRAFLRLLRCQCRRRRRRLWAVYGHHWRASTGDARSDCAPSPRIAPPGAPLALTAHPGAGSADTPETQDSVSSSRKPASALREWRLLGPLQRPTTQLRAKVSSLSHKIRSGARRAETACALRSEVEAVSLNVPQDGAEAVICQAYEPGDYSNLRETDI
T3 sequence (P43140 whole entry): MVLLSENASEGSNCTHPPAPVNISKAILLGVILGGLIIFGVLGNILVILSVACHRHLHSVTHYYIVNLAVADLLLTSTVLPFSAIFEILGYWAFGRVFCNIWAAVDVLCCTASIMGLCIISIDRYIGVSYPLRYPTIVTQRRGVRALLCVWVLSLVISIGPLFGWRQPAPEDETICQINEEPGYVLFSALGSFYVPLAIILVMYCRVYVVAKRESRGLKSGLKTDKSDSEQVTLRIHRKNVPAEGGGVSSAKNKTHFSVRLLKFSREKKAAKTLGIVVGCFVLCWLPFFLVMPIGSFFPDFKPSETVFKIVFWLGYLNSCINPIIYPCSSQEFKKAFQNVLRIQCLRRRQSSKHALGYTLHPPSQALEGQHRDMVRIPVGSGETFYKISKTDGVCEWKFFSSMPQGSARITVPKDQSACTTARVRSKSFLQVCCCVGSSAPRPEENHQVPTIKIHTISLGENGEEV
Procedure, shortened: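 Brain cortex homogenized in 50 mM Tris-HCl pH 7.2, spun twice at 50,000 g, resuspended in Tris-HCl pH 7.4. 0.4 nM [3H]prazosin final, 10 mg fresh tissue, 30 min at 25 °C. Nonspecific binding with phentolamine. GF/B filtration. Ki by Cheng-Prusoff from six-point triplicate curves.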

[5] = biological target: T4, Adrenergic receptor alpha-2 (Rattus norvegicus, UniProt P22086+P19328+P22909); experiment: Displacement of [3H]yohimbine from rat brain cortex adrenergic alpha2 receptor after 30 mins by liquid scintillation counting
T4 sequence (P22086 whole entry): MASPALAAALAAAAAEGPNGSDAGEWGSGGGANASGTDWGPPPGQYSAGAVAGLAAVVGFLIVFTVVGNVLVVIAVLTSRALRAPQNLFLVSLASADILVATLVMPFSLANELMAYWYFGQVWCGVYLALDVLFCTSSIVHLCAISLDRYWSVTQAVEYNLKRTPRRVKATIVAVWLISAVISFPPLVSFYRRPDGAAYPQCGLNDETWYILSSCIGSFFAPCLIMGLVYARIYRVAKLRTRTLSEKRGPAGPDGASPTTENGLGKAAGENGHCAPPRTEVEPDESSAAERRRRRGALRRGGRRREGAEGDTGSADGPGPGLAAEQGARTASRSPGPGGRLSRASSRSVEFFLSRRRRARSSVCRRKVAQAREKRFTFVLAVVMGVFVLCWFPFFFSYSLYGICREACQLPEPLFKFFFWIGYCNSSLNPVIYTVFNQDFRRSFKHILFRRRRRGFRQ
T4 sequence (P19328 whole entry): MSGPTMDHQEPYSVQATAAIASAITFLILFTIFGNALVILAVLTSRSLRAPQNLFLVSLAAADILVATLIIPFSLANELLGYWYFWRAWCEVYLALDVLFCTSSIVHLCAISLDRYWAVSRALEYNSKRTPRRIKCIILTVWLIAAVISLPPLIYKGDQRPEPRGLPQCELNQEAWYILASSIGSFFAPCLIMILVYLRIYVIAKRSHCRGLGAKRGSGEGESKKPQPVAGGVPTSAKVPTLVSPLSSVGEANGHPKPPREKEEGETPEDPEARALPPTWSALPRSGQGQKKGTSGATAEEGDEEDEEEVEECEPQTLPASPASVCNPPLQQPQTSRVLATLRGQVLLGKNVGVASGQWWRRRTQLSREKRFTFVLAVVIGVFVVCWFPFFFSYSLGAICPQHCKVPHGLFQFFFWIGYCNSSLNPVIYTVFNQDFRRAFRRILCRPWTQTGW
T4 sequence (P22909 whole entry): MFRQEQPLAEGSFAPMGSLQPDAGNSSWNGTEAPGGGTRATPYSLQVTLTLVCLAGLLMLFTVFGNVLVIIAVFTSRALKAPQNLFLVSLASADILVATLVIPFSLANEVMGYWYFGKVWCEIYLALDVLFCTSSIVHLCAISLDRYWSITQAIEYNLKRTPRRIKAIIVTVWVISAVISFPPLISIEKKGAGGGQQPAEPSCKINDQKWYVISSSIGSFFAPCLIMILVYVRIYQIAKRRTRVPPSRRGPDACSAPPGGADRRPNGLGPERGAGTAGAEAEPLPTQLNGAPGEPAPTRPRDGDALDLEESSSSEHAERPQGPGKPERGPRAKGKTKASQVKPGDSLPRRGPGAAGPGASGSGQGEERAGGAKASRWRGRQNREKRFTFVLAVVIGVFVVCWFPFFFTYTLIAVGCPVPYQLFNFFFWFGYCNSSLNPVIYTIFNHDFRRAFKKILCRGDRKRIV
Procedure, shortened: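 Cortex homogenized in 5 mM Tris-HCl, 5 mM EDTA pH 7.3, spun three times at 50,000 g, resuspended in 50 mM Tris-HCl, 0.5 mM EDTA pH 7.5. [3H]yohimbine 1 nM final, 10 mg fresh tissue, 30 min at 25 °C. Phentolamine defined nonspecific binding. Ki by Cheng-Prusoff.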

Ki [1] | Ki ([2]; read-out: Ki) | Ki ([3]; read-out: Ki) | Ki ([1]; read-out: Ki) | Ki [2] | Ki [3] | SMILES | other results
Not Active | 27 nM | 170 nM |  |  |  | N#C/N=C(\NCCCN1CCN(c2ccccc2Cl)CC1)c1ccccn1 | 
Not Active | > 10000 nM | 0.0842 nM |  |  |  | COc1ccc(N2CCN(CCCN/C(=N\C#N)c3ccccn3)CC2)cc1 | Ki (D(2) dopamine receptor; read-out: Ki): > 10 µM; Ki (D(1A) dopamine receptor; read-out: Ki): > 10 µM; Ki [4]: > 10 µM
 | 904 nM | > 10000 nM | 28.8 nM |  |  | N#C/N=C(\NCCCN1CCN(c2ccccc2C#N)CC1)c1ccccn1 | 
 | 0.000185 nM | 6.67 nM | 3.28 nM |  |  | N#CNC(=NCCCN1CCN(c2cccc(Cl)c2)CC1)c1ccccn1 | Ki (D(2) dopamine receptor; read-out: Ki): > 10 µM; IC50 [2]: 0.25 pM; Ki (D(1A) dopamine receptor; read-out: Ki): > 10 µM
 |  |  | 389 nM | Not Active | Not Active | COCCN1CCN(CCCN/C(=N\C#N)c2ccccn2)CC1 | 
Not Active | 51.8 nM | > 10000 nM |  |  |  | N#C/N=C(\NCCCN1CCN(Cc2ccc3c(c2)OCO3)CC1)c1ccccn1 | Ki (D(2) dopamine receptor): Not Active; Ki [5]: 0.964 µM; Ki (D(1A) dopamine receptor): Not Active
Not Active | 21.5 nM | > 10000 nM |  |  |  | N#C/N=C(\NCCCN1CCN(C(=O)c2ccco2)CC1)c1ccccn1 | Ki (D(2) dopamine receptor): Not Active; Ki [5]: > 10 µM; Ki (D(1A) dopamine receptor): Not Active
 |  |  | 597 nM | Not Active | Not Active | CCOCCN1CCN(CCCN/C(=N\C#N)c2ccccn2)CC1 | 

SMILES | Ki [1] | Ki ([2]; read-out: Ki) | Ki ([3]; read-out: Ki) | Ki ([1]; read-out: Ki) | Ki [2] | Ki [3] | other results
C=CCN1CCN(CCCN/C(=N\C#N)c2ccccn2)CC1 |  |  |  | > 10000 nM | Not Active | Not Active | 
